Assay results as given in ChEMBL document CHEMBL1158367, “Cationic surfactants from lysine: synthesis, micellization and biological evaluation” (Eur J Med Chem, 2009).
≈ marks a conversion by molar mass, not a printed value. Calls of active or inactive are those of the source. No cut-off for these calls is given here.

Tests used:
[1] = Toxicity in human erythrocytes assessed as hemolytic activity; type: cell-based, Erythrocyte
Procedure, shortened: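 Erythrocytes washed three times in isotonic phosphate saline with 10 mmol/L glucose, pH 7.4, then exposed to surfactant for 10 min at room temperature with shaking and centrifuged. Supernatant A540 compared with water-lysed total-haemolysis controls. HC50 read from percent haemolysis versus concentration plots.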

[2] = tested on: Serratia marcescens; test: Antimicrobial activity against Serratia marcescens at […] after 24 hrs; type: functional, organism-based
[3] = tested on: Salmonella enterica subsp. enterica; test: Antimicrobial activity against Salmonella Typhimurium at […] after 24 hrs; type: functional, organism-based; details: Salmonella enterica subsp. enterica serovar Typhimurium
[4] = tested on: Micrococcus luteus; test: Antimicrobial activity against Micrococcus luteus after 24 hrs; type: functional
Procedure, shortened: (§1)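 MIC by agar dilution: compound incorporated in nutrient agar at 0.1–256 µg/mL, with poorly soluble surfactants predissolved in minimal DMF and a DMF-matched solvent control. Plates were seeded with nutrient broth starter culture and incubated at 37 °C. Growth was scored visually after 24 h; test medium pH 6.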

[5] = tested on: Staphylococcus aureus; test: Antimicrobial activity against Staphylococcus aureus after 24 hrs; type: functional; procedure, shortened: as §1
[6] = tested on: Escherichia coli; test: Antimicrobial activity against Escherichia coli at […] after 24 hrs; type: functional, organism-based
[7] = tested on: Bordetella bronchiseptica; test: Antimicrobial activity against Bordetella bronchiseptica at […] after 24 hrs; type: functional, organism-based
[8] = tested on: Klebsiella aerogenes; test: Antimicrobial activity against Enterobacter aerogenes at […] after 24 hrs; type: functional, organism-based
[9] = tested on: Staphylococcus epidermidis; test: Antimicrobial activity against Staphylococcus epidermidis after 24 hrs; type: functional; procedure, shortened: as §1
[10] = tested on: Candida albicans; test: Antimicrobial activity against Candida albicans at […] after 24 hrs; type: functional, organism-based
[11] = tested on: Bacillus cereus; test: Antimicrobial activity against Bacillus cereus var. mycoides after 24 hrs; type: functional
Procedure, shortened: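 Agar dilution MIC: compounds incorporated into nutrient agar over 0.1–256 µg/mL; poorly soluble ones first dissolved in minimal DMF, then diluted into medium, with a DMF-supplemented solvent control. Inoculated from a nutrient broth starter culture to a final ca. 5 × […] CFU/mL. Incubated 24 h at 37 °C; growth scored visually against a compound-free control.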

[12] = tested on: Pseudomonas aeruginosa; test: Antimicrobial activity against Pseudomonas aeruginosa at […] after 24 hrs; type: functional, organism-based
[13] = tested on: Enterococcus hirae; test: Antimicrobial activity against Enterococcus hirae after 24 hrs; type: functional; procedure, shortened: as §1
[14] = tested on: Klebsiella pneumoniae; test: Antimicrobial activity against Klebsiella pneumoniae at […] after 24 hrs; type: functional, organism-based
[15] = tested on: Bacillus subtilis; test: Antimicrobial activity against Bacillus subtilis after 24 hrs; type: functional; procedure, shortened: as §1
[16] = tested on: Mycolicibacterium phlei; test: Antimicrobial activity against Mycobacterium phlei after 24 hrs; type: functional; procedure, shortened: as §1
[17] = Critical micelle concentration by PGSE-NMR method; type: physicochemical
Procedure, shortened: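 Surfactant intradiffusion measured by PGSE-NMR, varying gradient strength, from alkyl-chain CH2 signal intensities, at 25 °C (50 °C for the palmitoyl analogue). CMC taken from fitting the two-site exchange model D_obs = p_mic·D_mic + (1−p_mic)·D_free to the descending part of D versus concentration.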

[18] = tested on: Klebsiella pneumoniae; test: Antimicrobial activity against Klebsiella pneumoniae after 24 hrs; type: functional; procedure, shortened: as §1
[19] = tested on: Bordetella bronchiseptica; test: Antimicrobial activity against Bordetella bronchiseptica after 24 hrs; type: functional; procedure, shortened: as §1
[20] = tested on: Escherichia coli; test: Antimicrobial activity against Escherichia coli after 24 hrs; type: functional; procedure, shortened: as §1
[21] = tested on: Klebsiella aerogenes; test: Antimicrobial activity against Enterobacter aerogenes after 24 hrs; type: functional; procedure, shortened: as §1
[22] = tested on: Pseudomonas aeruginosa; test: Antimicrobial activity against Pseudomonas aeruginosa after 24 hrs; type: functional; procedure, shortened: as §1
[23] = tested on: Serratia marcescens; test: Antimicrobial activity against Serratia marcescens after 24 hrs; type: functional; procedure, shortened: as §1
[24] = tested on: Salmonella enterica subsp. enterica; test: Antimicrobial activity against Salmonella Typhimurium after 24 hrs; type: functional, Salmonella enterica subsp. enterica serovar Typhimurium; procedure, shortened: as §1
[25] = Toxicity against Daphnia magna after 24 hrs by immobility assay
Procedure, shortened: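 Daphnia magna acute test using laboratory-bred animals no older than 24 h. Medium pH 8.0, hardness 250 mg/L as CaCO3 (Ca/Mg 4/1), dark, 20 °C. Four groups of five per concentration, ten concentrations in geometric series. Immobility at 24 h plotted on log-probability paper; IC50 with 95% confidence ranges.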

[26] = tested on: Candida albicans; test: Antimicrobial activity against Candida albicans after 24 hrs; type: functional; procedure, shortened: as §1
[27] = Dissociation constant, pKa of the compound; type: physicochemical
Procedure, shortened: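 Apparent pKa calculated from pH measurements of surfactant solutions at concentrations that show antimicrobial activity.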

| Molecule | IC50 [1] [µM] | Activity [2] | Activity [3] | MIC [4] [µM] | MIC [5] [µM] | Activity [7] | Activity [8] | MIC [9] [µM] | Activity [10] | MIC [11] [µM] | Activity [12] | MIC [13] [µM] | Activity [14] | MIC [15] [µM] | MIC [16] [µM] | CMC [17] [mM] | MIC [18] [µM] | MIC [19] [µM] | MIC [20] [µM] | IC50 [25] [µM] | further results |
| --- | --- | --- | --- | --- | --- | --- | --- | --- | --- | --- | --- | --- | --- | --- | --- | --- | --- | --- | --- | --- | --- |
| CCCCCCCCCCCCCCCC(=O)NCCCC[C@H](N)C(=O)OC.Cl | 1450 | inactive | inactive | 74 | 148 | inactive | inactive | 148 | inactive | 148 | inactive | 74 | inactive | 148 | 148 | 0.6 | – | – | – | – | Activity [6]: inactive |
| hexadecyl trimethyl ammonium bromide | – | – | – | 44 | – | – | – | 10 | – | – | – | – | – | 44 | – | – | 44 | 20 | 44 | – | – |
| CCCCCCCCCCCC(=O)N[C@@H](CCCCN)C(=O)OC | 199 | – | – | 11 (≈ 3.77 µg/mL) | 85 (≈ 29.1 µg/mL) | – | – | 42 (≈ 14.4 µg/mL) | – | – | – | – | – | 42 (≈ 14.4 µg/mL) | – | – | 85 (≈ 29.1 µg/mL) | 42 (≈ 14.4 µg/mL) | 42 (≈ 14.4 µg/mL) | – | MIC [21]: 157 µM (≈ 53.8 µg/mL); MIC [22]: 169 µM (≈ 57.9 µg/mL); MIC [23]: 338 µM (≈ 116 µg/mL); MIC [24]: 85 µM (≈ 29.1 µg/mL) |
| CCCCCCCCCCCC(=O)NCCCC[C@H](N)C(=O)OC.Cl | 391 | inactive | inactive | 338 | 338 | inactive | inactive | 169 | – | 169 | inactive | 338 | – | 338 | 169 | 5.5 | 338 | – | 169 | 32 | MIC [26]: 169 µM; pKa [27]: 8.2 |
| CCCCCCCCCCCCCC(=O)NCCCC[C@H](N)C(=O)OC.Cl | 1230 | inactive | inactive | 157 | 157 | inactive | inactive | 157 | inactive | 157 | inactive | 157 | inactive | 157 | 78 | 1.6 | – | – | 157 | 7.3 | pKa [27]: 7.8 |
| CCCCCCCCCCCC(=O)N[C@@H](CCCNC(=N)N)C(=O)OC | 150 | – | – | 39 (≈ 14.5 µg/mL) | 39 (≈ 14.5 µg/mL) | – | – | 20 (≈ 7.41 µg/mL) | – | 39 (≈ 14.5 µg/mL) | – | 39 (≈ 14.5 µg/mL) | – | 157 (≈ 58.2 µg/mL) | 39 (≈ 14.5 µg/mL) | – | 79 (≈ 29.3 µg/mL) | 157 (≈ 58.2 µg/mL) | 157 (≈ 58.2 µg/mL) | 36 | MIC [21]: 157 µM (≈ 58.2 µg/mL); MIC [22]: 157 µM (≈ 58.2 µg/mL); MIC [23]: 315 µM (≈ 117 µg/mL); MIC [26]: 157 µM (≈ 58.2 µg/mL); MIC [24]: 157 µM (≈ 58.2 µg/mL) |
